Reference: ChEMBL document CHEMBL4038317, “Discovery of a Benzamide Derivative That Protects Pancreatic β-Cells against Endoplasmic Reticulum Stress” (J Med Chem, 2017)
One block for each compound: values may come before it. The source made the active and inactive calls. The rule behind the calls is not given here.

Tests used:
INS1 [1] = experiment: Cytoprotective activity in rat INS-1 cells assessed as protection against tunicamycin-induced ER stress-mediated reduction in cell viability after 3 days by CellTiter-Glo assay relative tunicamycin; format: functional; details: INS1, 72 h
In short: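 INS-1 cells, 3×10^3 per well, were co-treated with tunicamycin 0.1 μg/mL and compound for 72 h. Viability was read as intracellular ATP by luminescence and expressed as fold of no-tunicamycin cells. EC50 and maximum activity were taken as the increase in viability versus tunicamycin alone. Triplicate wells, three independent experiments.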

INS1 [2] = experiment: Cytoprotective activity in rat INS-1 cells assessed as protection against tunicamycin-induced ER stress-mediated reduction in cell viability after 3 days by CellTiter-Glo assay; details: INS1, 72 h
[3] = biological target: T1, Cyclic AMP-dependent transcription factor ATF-6 alpha (Rattus norvegicus) (UniProt G3V909); experiment: Inhibition of tunicamycin ER stress-induced ATF6 activation in rat INS-1 cells assessed as suppression of increase in […] mRNA levels up to 10 uM after 8 hrs by qRT-PCR analysis; format: cell-based
T1 sequence (whole entry): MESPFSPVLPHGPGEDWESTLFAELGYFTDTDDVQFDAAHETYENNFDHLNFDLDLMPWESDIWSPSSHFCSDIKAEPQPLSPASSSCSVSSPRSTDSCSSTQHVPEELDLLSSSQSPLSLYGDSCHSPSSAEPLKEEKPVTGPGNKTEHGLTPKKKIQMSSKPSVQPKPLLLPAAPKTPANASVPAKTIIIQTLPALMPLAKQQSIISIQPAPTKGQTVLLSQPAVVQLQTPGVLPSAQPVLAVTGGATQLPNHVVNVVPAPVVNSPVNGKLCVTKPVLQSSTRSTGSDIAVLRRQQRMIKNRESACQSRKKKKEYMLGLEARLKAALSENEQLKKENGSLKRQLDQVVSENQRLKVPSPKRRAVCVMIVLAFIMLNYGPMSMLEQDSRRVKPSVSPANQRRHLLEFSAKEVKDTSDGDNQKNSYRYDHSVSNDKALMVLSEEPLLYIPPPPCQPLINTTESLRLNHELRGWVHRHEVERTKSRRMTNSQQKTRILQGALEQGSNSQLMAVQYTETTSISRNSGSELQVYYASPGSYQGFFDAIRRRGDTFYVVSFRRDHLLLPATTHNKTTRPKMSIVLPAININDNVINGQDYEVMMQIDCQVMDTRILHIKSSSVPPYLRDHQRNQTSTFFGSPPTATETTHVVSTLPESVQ
In short: (§1)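 INS-1 cells, 4×10^5 per well, were exposed to tunicamycin 0.1 μg/mL with compound or DMSO for 8 h. qRT-PCR for ATF4, CHOP, Bip, GRP94, or spliced XBP1 using splicing-specific primers. Values were normalized to cyclophilin A by ΔΔCt and given as fold over untreated control. Triplicate wells, 3 independent experiments.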

[4] = biological target: T2, Eukaryotic translation initiation factor 2-alpha kinase 3 (Rattus norvegicus) (UniProt Q9Z1Z1); experiment: Inhibition of tunicamycin ER stress-induced PERK activation in rat INS-1 cells assessed as suppression of tunicamycin-induced increase in ATF4 protein levels up to 10 uM after 8 hrs by Western blot analysis; format: cell-based
T2 sequence (whole entry): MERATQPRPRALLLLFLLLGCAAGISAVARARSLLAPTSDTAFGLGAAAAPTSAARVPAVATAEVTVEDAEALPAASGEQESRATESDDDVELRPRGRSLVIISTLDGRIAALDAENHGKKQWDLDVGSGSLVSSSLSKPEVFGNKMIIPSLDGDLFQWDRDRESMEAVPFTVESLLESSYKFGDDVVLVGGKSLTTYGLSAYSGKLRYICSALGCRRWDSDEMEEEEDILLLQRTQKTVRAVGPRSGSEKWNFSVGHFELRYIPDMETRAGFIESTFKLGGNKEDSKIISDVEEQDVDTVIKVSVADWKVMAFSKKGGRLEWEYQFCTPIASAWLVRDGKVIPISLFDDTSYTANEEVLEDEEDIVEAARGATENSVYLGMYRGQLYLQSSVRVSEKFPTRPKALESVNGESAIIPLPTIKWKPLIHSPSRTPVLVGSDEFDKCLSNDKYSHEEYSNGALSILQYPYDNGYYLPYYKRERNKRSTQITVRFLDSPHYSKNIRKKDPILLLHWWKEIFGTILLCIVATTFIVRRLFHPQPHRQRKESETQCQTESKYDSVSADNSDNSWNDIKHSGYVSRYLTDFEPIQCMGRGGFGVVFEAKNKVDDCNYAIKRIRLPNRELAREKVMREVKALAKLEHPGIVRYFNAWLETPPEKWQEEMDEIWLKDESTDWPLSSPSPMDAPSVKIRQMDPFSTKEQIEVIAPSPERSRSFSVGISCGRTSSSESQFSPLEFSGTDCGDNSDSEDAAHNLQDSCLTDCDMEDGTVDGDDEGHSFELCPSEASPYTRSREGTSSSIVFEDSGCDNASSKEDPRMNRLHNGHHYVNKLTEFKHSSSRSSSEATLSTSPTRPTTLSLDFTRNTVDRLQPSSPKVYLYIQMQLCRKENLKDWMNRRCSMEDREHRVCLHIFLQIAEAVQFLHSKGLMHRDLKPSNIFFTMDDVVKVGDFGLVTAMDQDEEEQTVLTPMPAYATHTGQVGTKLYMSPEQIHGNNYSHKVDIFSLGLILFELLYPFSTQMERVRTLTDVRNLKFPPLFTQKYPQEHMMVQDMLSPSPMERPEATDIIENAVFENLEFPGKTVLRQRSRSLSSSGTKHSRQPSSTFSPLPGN
In short: (§2)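 INS-1 cells were exposed to tunicamycin 0.1 μg/mL with compound or DMSO for 8 h. Lysates were immunoblotted for ATF4 and CHOP (1:1000). Bands were quantified by densitometry and normalized to α-tubulin; 3 independent experiments.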

[5] = biological target: T2, Eukaryotic translation initiation factor 2-alpha kinase 3 (Rattus norvegicus); experiment: Inhibition of tunicamycin ER stress-induced PERK activation in rat INS-1 cells assessed as suppression of tunicamycin-induced increase in CHOP protein levels up to 10 uM after 8 hrs by Western blot analysis; format: cell-based; in short: as §2
[6] = biological target: T1, Cyclic AMP-dependent transcription factor ATF-6 alpha (Rattus norvegicus); experiment: Inhibition of tunicamycin ER stress-induced ATF6 activation in rat INS-1 cells assessed as suppression of increase in Bip mRNA levels up to 10 uM after 8 hrs by qRT-PCR analysis; format: cell-based; in short: as §1

Compound: O=C(NCCc1cccc(Cl)c1)c1ccc2c(c1)OCO2
Emax (INS1 [1]): 41% | EC50 (INS1 [2]): 25 µM

Compound: O=C(NCCc1ccc(Cl)c(Cl)c1)c1ccc(CN2CCCCC2)cc1
Emax (INS1 [1]): 71% | EC50 (INS1 [2]): 24 µM

Compound: CS(=O)(=O)Nc1cccc(C(=O)NCCc2ccccc2)c1
Emax (INS1 [1]): 24% | EC50 (INS1 [2]): 25 µM

Compound: CN(C)S(=O)(=O)c1ccc(C(=O)NCCc2ccccc2)cc1
Emax (INS1 [1]): 37% | EC50 (INS1 [2]): 19 µM

inhibition [3]: inactive | inhibition [4]: inactive | inhibition [5]: inactive | inhibition [6]: inactive
Compound: COc1ccc(CCNC(=O)c2ccc3c(c2)OCCO3)cc1OC
Emax (INS1 [1]): 5% | EC50 (INS1 [2]): > 30 µM

Compound: CC(C)Sc1ccccc1C(=O)NCCc1ccccc1
Emax (INS1 [1]): 30% | EC50 (INS1 [2]): > 30 µM

Compound: O=C(NCCc1ccccc1)c1ccc(CN2CCCC2)cc1
Emax (INS1 [1]): 31% | EC50 (INS1 [2]): 11 µM

Compound: O=C(NCc1ccc(Cl)cc1)c1cccc(CN2CCCCC2)c1
Emax (INS1 [1]): 93% | EC50 (INS1 [2]): 0.24 µM

Compound: COc1ccc(C(=O)NCCc2cccc(Cl)c2)cc1OC
Emax (INS1 [1]): 46% | EC50 (INS1 [2]): 24 µM

Compound: O=C(NCCc1ccccc1)c1ccc2c(c1)OCCO2
Emax (INS1 [1]): 47% | EC50 (INS1 [2]): 19 µM

Compound: O=C(NCc1cccc(Br)c1)c1ccc(CN2CCCCC2)cc1
Emax (INS1 [1]): 81% | EC50 (INS1 [2]): 4.9 µM

Compound: O=C(NCc1cccc(Br)c1)c1ccc2c(c1)OCCO2
Emax (INS1 [1]): 69% | EC50 (INS1 [2]): 5.5 µM

Compound: O=C(NCc1ccc(Cl)cc1)c1ccc(CN2CCCCC2)cc1
Emax (INS1 [1]): 77% | EC50 (INS1 [2]): 9.5 µM

Compound: O=C(NCCc1ccc(F)cc1)c1ccc2c(c1)OCCO2
Emax (INS1 [1]): 50% | EC50 (INS1 [2]): 21 µM

Compound: COc1cccc(CNC(=O)c2cccc(CN3CCCCC3)c2)c1
Emax (INS1 [1]): 92% | EC50 (INS1 [2]): 0.96 µM

Compound: O=C(NCCc1ccccc1)c1ccc(F)c(F)c1F
Emax (INS1 [1]): 23% | EC50 (INS1 [2]): 9.9 µM

Compound: O=C(NCc1cccc(Cl)c1)c1ccc2c(c1)OCCO2
Emax (INS1 [1]): 57% | EC50 (INS1 [2]): 9.5 µM

Compound: COc1ccc(C(=O)NCCc2ccccc2)cc1C
Emax (INS1 [1]): 56% | EC50 (INS1 [2]): 15 µM

Compound: O=C(NCc1cccc(Cl)c1)c1cccc(CN2CCCCC2)c1
Emax (INS1 [1]): 90% | EC50 (INS1 [2]): 0.41 µM

Compound: Nc1cccc(C(=O)NCCc2ccccc2)c1
Emax (INS1 [1]): < 0%

Compound: O=C(NCCc1ccc(Cl)cc1)c1ccc2c(c1)OCCO2
Emax (INS1 [1]): 51% | EC50 (INS1 [2]): 15 µM

Compound: O=C(NCc1ccc(Cl)cc1)c1ccc2c(c1)OCCO2
Emax (INS1 [1]): 69% | EC50 (INS1 [2]): 2.8 µM

Compound: O=C(NCc1ccc(Cl)c(Cl)c1)c1ccc(CN2CCCCC2)cc1
Emax (INS1 [1]): 78% | EC50 (INS1 [2]): 1.8 µM

Compound: C#CCOc1ccc(C(=O)NCCc2ccccc2)cc1
Emax (INS1 [1]): 54% | EC50 (INS1 [2]): > 30 µM

Compound: O=C(NCc1cccc(Cl)c1)c1ccc(CN2CCCCC2)cc1
Emax (INS1 [1]): 80% | EC50 (INS1 [2]): 2.2 µM

Compound: O=C(NCCc1ccccc1)c1ccc(CN2CCCCC2)cc1
Emax (INS1 [1]): 87% | EC50 (INS1 [2]): 21 µM

Compound: O=C(NCc1ccccc1Cl)c1ccc(CN2CCCCC2)cc1
Emax (INS1 [1]): 87% | EC50 (INS1 [2]): 13 µM

Compound: O=C(NCCc1cccc(Cl)c1)c1ccc2c(c1)OCCO2
Emax (INS1 [1]): 42% | EC50 (INS1 [2]): 21 µM

Compound: O=C(NCc1ccccc1Cl)c1cccc(CN2CCCCC2)c1
Emax (INS1 [1]): 93% | EC50 (INS1 [2]): 2.04 µM

Compound: CCOc1cccc(C(=O)NCCc2ccccc2)c1
Emax (INS1 [1]): 49% | EC50 (INS1 [2]): 26 µM

Compound: Cc1ccccc1C(=O)NCCc1ccccc1
Emax (INS1 [1]): 6%

Compound: COc1ccccc1CCNC(=O)c1ccc2c(c1)OCCO2
Emax (INS1 [1]): 29% | EC50 (INS1 [2]): > 30 µM

Compound: O=C(NCc1cccc(C(F)(F)F)c1)c1cccc(CN2CCCCC2)c1
Emax (INS1 [1]): 91% | EC50 (INS1 [2]): 0.25 µM

Compound: O=C(NCc1ccc(Cl)c(Cl)c1)c1ccc2c(c1)OCCO2
Emax (INS1 [1]): 68% | EC50 (INS1 [2]): 3.6 µM

Compound: COc1ccc(CNC(=O)c2cccc(CN3CCCCC3)c2)cc1
Emax (INS1 [1]): 93% | EC50 (INS1 [2]): 1.12 µM

Compound: O=C(NCc1ccccc1)c1cccc(CN2CCCCC2)c1
Emax (INS1 [1]): 95% | EC50 (INS1 [2]): 0.35 µM

Compound: O=C(NCc1ccc(Cl)cc1)c1ccccc1CN1CCCCC1
Emax (INS1 [1]): 73% | EC50 (INS1 [2]): 6.9 µM

Compound: O=C(NCc1ccccc1Br)c1ccc2c(c1)OCCO2
Emax (INS1 [1]): 38% | EC50 (INS1 [2]): 25 µM

Compound: Cc1ccc(C(=O)NCCc2ccccc2)cc1
Emax (INS1 [1]): 25% | EC50 (INS1 [2]): 20 µM

Compound: O=C(NCCc1ccccc1)c1cccc(F)c1
Emax (INS1 [1]): < 0%

Compound: O=C(NCCc1ccc(Cl)cc1)c1ccc(CN2CCCCC2)cc1
Emax (INS1 [1]): 82% | EC50 (INS1 [2]): 21 µM

Compound: O=C(NCCc1ccccc1)c1cc(F)c(F)c(F)c1F
Emax (INS1 [1]): < 0%

Compound: O=C(NCCc1ccccc1)c1ccc(Cl)c(Cl)c1
Emax (INS1 [1]): 42% | EC50 (INS1 [2]): 17 µM

Compound: O=C(NCc1ccccc1Cl)c1ccc2c(c1)OCCO2
Emax (INS1 [1]): 43% | EC50 (INS1 [2]): 25 µM

Compound: O=C(NCCc1ccccc1)c1cccc([N+](=O)[O-])c1
Emax (INS1 [1]): < 0%

Compound: COc1ccc(CCNC(=O)c2ccc3c(c2)OCCO3)cc1
Emax (INS1 [1]): 26% | EC50 (INS1 [2]): > 30 µM
